High-throughput results as filed in PubChem BioAssay.
Sampled rows, rich in hits. Any-hit rate of the full collection: about 3.2%.
CHO parental Ca: ATP-evoked calcium signal inhibitors, parental CHO, primary screen, counter-screen for OX1R antagonist project, cell-based, fluorescence, Fluo-8 calcium dye. parental CHO-K1, ATP-induced calcium, Fluo-8 fluorescence. inhibition, % at 5.6 µM. 0.63% of 330,000 active. AID 463079, 2010;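 active = inhibition above that plate's mean sample inhibition plus 3 SD, cut at about 26% in these data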
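Test system: parental CHO cells; detection: calcium-sensitive Fluo-8 fluorescence; evaluation: percent inhibition of calcium signal; also added: ATP as calcium-mobilizing challenge; repeats: one well per compound; control set: ATP-challenged DMSO wells low, unchallenged DMSO wells high; compound: single nominal dose of 5.6 µM per compound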
GPR7 antagonist: GPR7 receptor antagonists, primary screen, cell-based, fluorescence, single concentration; inhibition, % at 4.4 µM; GPR7-expressing cells, fluorescence antagonist assay; AID 1861, 2009; Neuropeptides B/W receptor type 1 (Homo sapiens), P48145; 1.1% of 290,000 active; in the data active = inhibition above about 16%, passing the limit was not always enough;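 note: cells stimulated with the agonist NPW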
Target sequence (P48145 whole entry, looked up): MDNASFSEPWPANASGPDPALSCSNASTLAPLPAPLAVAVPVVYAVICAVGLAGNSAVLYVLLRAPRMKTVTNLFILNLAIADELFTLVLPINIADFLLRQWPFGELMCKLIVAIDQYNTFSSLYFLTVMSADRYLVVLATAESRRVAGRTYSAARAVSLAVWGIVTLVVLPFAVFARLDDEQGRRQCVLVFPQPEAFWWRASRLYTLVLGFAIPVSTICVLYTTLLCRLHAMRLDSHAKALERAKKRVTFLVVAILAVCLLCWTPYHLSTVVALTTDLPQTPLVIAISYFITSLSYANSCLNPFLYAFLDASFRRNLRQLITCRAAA
TRPML3 agonist: human TRPML3 channel agonists, primary screen, cell-based, HEK293 TRPML3-YFP, Fluo-8 calcium fluorescence, 3 µM; 100% = the carbachol control signal; activation, % at 3 µM; 0.29% of 220,000 active;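 active = activation above its plate's cutoff, the mean activation of the plate's test wells plus 3 SD, cut at about 12% in these data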
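Material: TRPML3-YFP stable HEK293 cells | Dosing: One concentration, 3 µM nominal, 0.3% DMSO | Timing: 125 s total fluorescence read per well | Technique: Fluo-8 calcium dye fluorescence, ex 470-495, em 515-575 nm | Measure: Percent activation from peak-to-basal fluorescence ratio, scaled between DMSO and carbachol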
OX1R antag-1: OX1R (HCRTR1) antagonists, primary screen, fluorescence, CHO/OX1R cells, Fluo-8 calcium, orexin A; Orexin/Hypocretin receptor type 1 (Homo sapiens), O43613; Fluo-8 calcium fluorescence; inhibition, % at 5 µM; 0.43% of 330,000 active;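 active = inhibition above its plate's threshold, mean inhibition of all tested compounds on the plate plus 3 SD, cut at about 37% in these data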
Target sequence (O43613 whole entry, looked up): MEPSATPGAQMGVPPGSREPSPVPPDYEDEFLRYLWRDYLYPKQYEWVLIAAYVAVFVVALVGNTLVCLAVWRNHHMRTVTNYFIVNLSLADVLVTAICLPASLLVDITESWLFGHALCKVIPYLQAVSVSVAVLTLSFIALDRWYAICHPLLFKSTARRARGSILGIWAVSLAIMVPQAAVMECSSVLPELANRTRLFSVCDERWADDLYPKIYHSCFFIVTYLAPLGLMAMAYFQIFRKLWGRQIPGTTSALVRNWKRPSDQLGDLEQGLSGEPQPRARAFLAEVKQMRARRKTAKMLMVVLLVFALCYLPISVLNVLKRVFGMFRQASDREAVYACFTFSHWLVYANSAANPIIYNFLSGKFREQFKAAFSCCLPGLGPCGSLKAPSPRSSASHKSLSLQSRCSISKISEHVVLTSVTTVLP
zfTRPN1 agonist: zebrafish TRPN1 channel agonists, primary screen, cell-based, HEK293, calcium fluorescence; transient receptor potential cation channel N1 (TRPN1/NompC), Danio rerio; HEK293 zebrafish TRPN1-YFP, Fluo-8 calcium fluorescence; 100% = response to 87 µM carbachol; activation, % at 3 µM; 0.18% of 220,000 active; AID 1424, 2008;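 active = activation above its plate's cutoff, the mean activation of test wells on that plate plus 3 SD, cut at about 19% in these data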
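Assay system: Zebrafish TRPN1-YFP in HEK293 cells | Incubation: Dye loading 1 h at 37 °C, then 30 min room temperature | Measured by: Kinetic Fluo-8 fluorescence, ex 470-495, em 515-575 nm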
OX1R antag-2: antagonists of human orexin 1 receptor (OX1R); Orexin/Hypocretin receptor type 1 (Homo sapiens), O43613; OX1R-expressing cells, FRET antagonist read-out; inhibition, % at 6.6 µM; 1.8% of 330,000 active; in the data active = inhibition mostly above about 38%, no sharp cut-off; inactive = mostly below about 40%
Of the large screens only hits and unclear results are named; the others gave an inactive call.

CCOc1ccc(OCCN2C(=O)NC(Cc3c[nH]c4ccccc34)C2=O)cc1 (centres undefined)	OX1R antag-2 43
Cc1ccccc1NC(=S)NC(C)C(c1cccs1)N1CCOCC1 (centres undefined)	none
NC(=O)c1ccc(SCC(=O)OCC(=O)N2CCCC2=O)c([N+](=O)[O-])c1	OX1R antag-2 67 (no result: GPR7 antagonist, TRPML3 agonist, zfTRPN1 agonist)
CCCNC1=C(N(C(C)=O)c2cccc(F)c2)C(=O)c2ccccc2C1=O	OX1R antag-2 68
OC(c1cccc(Cl)c1)c1nccc2ccccc12 (centres undefined)	none (no result: TRPML3 agonist, zfTRPN1 agonist)
O=C(Cc1ccc(Cl)cc1Cl)Nc1ccncc1Cl	CHO parental Ca 31 (no result: TRPML3 agonist, zfTRPN1 agonist)
CCn1c(SCC(=O)Nc2nc(-c3ccc(C)cc3)cs2)nnc1-c1ccccc1O	CHO parental Ca 33
CCSc1nnc(NC(=O)NC(CC)(C(F)(F)F)C(F)(F)F)s1	CHO parental Ca 79, OX1R antag-1 66
O=C(CN1CCCC1c1cccs1)Nc1cccc(S(=O)(=O)N2CCCC2)c1 (centres undefined)	OX1R antag-2 32 (no result: GPR7 antagonist, TRPML3 agonist, zfTRPN1 agonist)
COc1ccc(Cl)cc1N(C(=O)c1ccco1)C(C(=O)NC1CCCC1)c1ccncc1 (centres undefined)	none (no result: TRPML3 agonist, zfTRPN1 agonist)
COc1ccc(-c2noc(CCC(=O)NC3CCCCCC3)n2)cc1	none (no result: TRPML3 agonist, zfTRPN1 agonist)
CCOc1ccc(-c2c(=O)n(OCc3ccccn3)c3ccccc3[n+]2[O-])cc1	OX1R antag-2 62
CC1CCN(C(=O)CN2C(=O)C(=O)N(C(C)C)C2=O)c2ccccc2S1 (centres undefined)	none (no result: GPR7 antagonist, TRPML3 agonist, zfTRPN1 agonist)
COc1ccccc1/C=N/NC(=O)c1cccc(OC(F)(F)C(F)F)c1	none
COc1cc(CNn2c(C)n[nH]c2=S)cc(Br)c1OCc1ccc(F)cc1	none
CCc1cccc(NS(=O)(=O)c2ccc3c(c2)NC(=O)C(C)S3)c1 (centres undefined)	CHO parental Ca 53 (no result: TRPML3 agonist, zfTRPN1 agonist)
N#Cc1c(-c2ccc(F)cc2)cc(-c2cccnc2)nc1N	none
CCOc1ccccc1C(=O)Nc1ccccc1C(N)=O	none
COc1ccccc1CN1CCc2c([nH]c3ccccc23)C1	none (no result: TRPML3 agonist, zfTRPN1 agonist)
O=C(Nc1ccc([N+](=O)[O-])cc1)Nc1ccc(Cl)cc1F	CHO parental Ca 43, OX1R antag-1 48
C/C(=N\NC(=O)c1cccnc1)c1cccc([N+](=O)[O-])c1	none
O=C(OCc1nc2ccsc2c(=O)[nH]1)c1ccccc1	none (no result: GPR7 antagonist, TRPML3 agonist, zfTRPN1 agonist)
OCCC1CN(Cc2ccc(Oc3ncccn3)cc2)CCN1C1CCCC1 (centres undefined)	none
O=C(COC(=O)CNC(=O)c1ccc(Cl)c([N+](=O)[O-])c1)NC(=O)c1ccccc1	OX1R antag-2 51 (no result: TRPML3 agonist, zfTRPN1 agonist)
CC(C)C(=O)N(c1cc2sc(=O)oc2c2ccccc12)S(=O)(=O)c1cccs1	CHO parental Ca 87, OX1R antag-1 68
Nc1cccc(N2C(=O)c3cccc4c(N)ccc(c34)C2=O)c1	none (no result: TRPML3 agonist, zfTRPN1 agonist)
Cc1[nH]c2ccccc2c1/C=N/Nc1ccc([N+](=O)[O-])cc1	CHO parental Ca 57, OX1R antag-1 53
CC(C)(C)C(=O)c1sc2nc(-c3cccs3)cc(C(F)(F)F)c2c1N	none
CCOc1ccc(-c2nc(-c3cccs3)c(CC(=O)O)s2)cc1OC	OX1R antag-2 38
CCOc1ccc(NS(=O)(=O)c2cc(C(=O)NCCN3CCOCC3)ccc2C)cc1	none (no result: GPR7 antagonist, TRPML3 agonist, zfTRPN1 agonist)
O=[N+]([O-])c1cc(Br)c(Nc2ccccc2)c([N+](=O)[O-])c1	OX1R antag-2 50 (no result: TRPML3 agonist, zfTRPN1 agonist)
COc1cccc(C(=O)Nc2ccc3nc(N4CCN(c5ncccn5)CC4)cc(C)c3c2)c1OC	OX1R antag-2 59
CCSc1nnc(NC(=O)NC(C)(C(F)(F)F)C(F)(F)F)s1	none
CC(C)Nc1ncnc2ccc(Br)cc12	CHO parental Ca 29
O=S(=O)(Nc1ccc(-c2ccc3nncn3n2)cc1)c1cccs1	none (no result: GPR7 antagonist, TRPML3 agonist, zfTRPN1 agonist)
CCOC(=O)c1ccc(-c2ccc3[nH]c4ccccc4c(=O)c3c2)cc1F	none (no result: TRPML3 agonist, zfTRPN1 agonist)
O=C(O)c1ccccc1NC(=O)c1cc(-c2ccccc2)nc2ccccc12	OX1R antag-2 57 (no result: TRPML3 agonist, zfTRPN1 agonist)
N#CCC(=O)N/N=C/c1cc(Br)ccc1OCc1cccc2ccccc12	none (no result: TRPML3 agonist, zfTRPN1 agonist)
O=C(COC(=O)c1ccc([N+](=O)[O-])s1)c1ccc[nH]1	OX1R antag-2 60.7 (no result: GPR7 antagonist, TRPML3 agonist, zfTRPN1 agonist)
COc1ccc(Nc2ccc3c(c2)=NC2(CCCCC2)[N+]=3[O-])cc1	none
Cc1c(C(=O)OCc2nc3ccsc3c(=O)[nH]2)oc2ccccc12	OX1R antag-2 49 (no result: GPR7 antagonist, TRPML3 agonist, zfTRPN1 agonist)
COc1ccc(N(C(=O)c2ccco2)C(C(=O)NC2CCCC2)c2ccco2)cc1OC (centres undefined)	none (no result: TRPML3 agonist, zfTRPN1 agonist)
Cc1cc2c(cc1C)NC(CC(=O)NCc1ccccc1)C(=O)N2 (centres undefined)	OX1R antag-2 35
CCn1cc(S(=O)(=O)NC(C)c2cc(OC)ccc2OC)cn1 (centres undefined)	none (no result: TRPML3 agonist, zfTRPN1 agonist)
CCc1ccc(-c2cnc3nc[nH]c(=O)c3n2)cc1	OX1R antag-2 43 (no result: GPR7 antagonist, TRPML3 agonist, zfTRPN1 agonist)
Cc1cc(C)cc(C(=O)NCC(=O)N2CCC(C(N)=O)CC2)c1	none (no result: GPR7 antagonist, TRPML3 agonist, zfTRPN1 agonist)
Cc1cc(C)c(S(=O)(=O)NCc2cccs2)cc1C	none (no result: TRPML3 agonist, zfTRPN1 agonist)
O=C1c2ccccc2C(=O)c2[nH]cnc21	none (no result: CHO parental Ca, OX1R antag-1, OX1R antag-2)
COCCN(C(=O)COC(=O)C1(C)CC1(Cl)Cl)c1c(N)n(Cc2ccccc2)c(=O)[nH]c1=O (centres undefined)	none (no result: TRPML3 agonist, zfTRPN1 agonist)
O=C(CSc1cccs1)Nc1ccc2ccccc2c1	OX1R antag-2 41
Cc1c(C(=O)O)c(O)cc2c1C(=O)c1c(O)c([C@@H]3O[C@H](CO)[C@@H](O)[C@H](O)[C@H]3O)c(O)c(O)c1C2=O	OX1R antag-2 71 (no result: GPR7 antagonist, TRPML3 agonist, zfTRPN1 agonist)
CCCC1=NN2C(=N)/C(=C\c3cc(C)n(Cc4ccccc4)c3C)C(=O)N=C2S1	CHO parental Ca 86, OX1R antag-1 104
Cc1ccccc1-n1c2nc(=O)n(C)c(=O)c-2cc2ccccc21	OX1R antag-2 65
O=C(COC(=O)CNC(=O)c1ccc(Cl)c([N+](=O)[O-])c1)NNC(=O)c1ccccc1F	none (no result: GPR7 antagonist, TRPML3 agonist, zfTRPN1 agonist)
Cc1ccccc1C(=O)NNC(=O)c1cccc(Br)c1	none (no result: TRPML3 agonist, zfTRPN1 agonist)
CCOC(=O)/C(C#N)=C1/C=C(C)NC(c2ccccc2O)=N1	OX1R antag-2 40
COc1cc(/C=C(\C#N)c2nc3ccccc3[nH]2)cc(OC)c1O	zfTRPN1 agonist 22
CCOC(=O)C1CCN(C(=O)c2ccc(OCC(=O)Nc3cccc(C(F)(F)F)c3)c(OC)c2)CC1	CHO parental Ca 44.6, OX1R antag-1 44.6 (no result: GPR7 antagonist, TRPML3 agonist, zfTRPN1 agonist)
